Measurements: ChEMBL document CHEMBL1122416, “An extension of the f-fragment method for the calculation of hydrophobic constants (log P) of conformationally defined systems” (J Med Chem, 1983)

Experiment: Partition coefficient (logP)
Assay type: physicochemical
Settings: octanol/water
Method in brief: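 Shake-flask partitioning of the neutral amine species between 1-octanol and 0.1 N NaOH. Both phases were analysed by gas chromatography on 10% Apiezon L with 2% KOH on 80-100 mesh Chromosorb WAW. Observed log P was taken from the phase distribution.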
In the case of `NC1C2CC[C@H]1c1ccccc12` (stereo in doubt; 19), the logP is reported as 2.08.
In the case of `CNC1C2CC[C@H]1c1ccccc12` (stereo in doubt; 11), the logP is reported as 2.47.

Same assay, conditions: octanol/water; read-out: logP
For `N[C@H]1CC2C[C@@H]1c1ccc(C(F)(F)F)cc12`, the logP was 2.91.
For `N[C@@H]1CC2C[C@@H]1c1ccc(C(F)(F)F)cc12`, the logP was 3.21.
With `NC1C2CC[C@H]1c1ccccc12` (stereo in doubt; 17) the logP was 2.13.
`CCCN[C@@H]1CC2C[C@@H]1c1ccccc12` showed a logP of 3.3.
Compound `N[C@@H]1CC2CCC1c1ccccc12` (some centres undefined) has a logP of 2.32.
`CN[C@H]1CC2C[C@@H]1c1ccccc12` showed a logP of 2.32.
Compound `CN[C@@H]1CC2C[C@@H]1c1ccccc12` has a logP of 2.41.
Compound `CN[C@@H]1CC2CC[C@@H]1c1ccccc12` has a logP of 2.68.
Compound `N[C@H]1CC2C[C@@H]1c1ccccc12` has a logP of 2.
`CN[C@H]1CC2O[C@@H]1c1ccccc12` gave a logP of 0.59.
`N[C@H]1CC2CC[C@@H]1c1ccccc12` showed a logP of 2.29.
`CCN[C@H]1CC2C[C@@H]1c1ccccc12` showed a logP of 2.62.
Compound `CN[C@@H]1CC2O[C@@H]1c1ccccc12` has a logP of 0.91.
Work on `N[C@H]1CC2O[C@@H]1c1ccccc12` yielded a logP of 0.4.
Work on `CCCN[C@H]1CC2C[C@@H]1c1ccccc12` yielded a logP of 3.13.
In the case of `N[C@@H]1CC2C[C@@H]1c1cc(C(F)(F)F)ccc12`, the logP is reported as 3.19.
In the case of `CN[C@H]1CC2CC[C@@H]1c1ccccc12`, the logP is reported as 2.59.
`N[C@@H]1CC2O[C@@H]1c1ccccc12` showed a logP of 0.75.
Work on `N[C@H]1CC2C[C@@H]1c1cc(C(F)(F)F)ccc12` yielded a logP of 2.85.
`CNC1C2CC[C@H]1c1ccccc12` (stereo in doubt; 13) gave a logP of 2.37.
Compound `CCN[C@@H]1CC2C[C@@H]1c1ccccc12` has a logP of 2.72.
`N[C@@H]1CC2C[C@@H]1c1ccccc12` gave a logP of 2.09.
